# Screening data (PubChem)
# Most compounds without a hit are left out; they make up all but 2.7% or so of the library.
# Hep lipid drop – hepatic lipid droplet formation modulation. AID 1656. inhibition, % at 6.5 µM. AML12 mouse hepatocytes, oleate lipid droplets, BODIPY imaging. 0.4% of 240,000 active;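 active means lipid droplet intensity inhibited by at least 50%, with more than 500 cells counted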
#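 System: AML12 hepatocytes (mouse). Probe or stimulus: oleic acid at 100 µM to induce lipid droplet formation. Times: overnight treatment with compound plus oleate. Detection: Image-based BODIPY and DAPI two-channel analysis. Evaluation: percent inhibition of filter-corrected integrated lipid droplet intensity per well.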
# MC4R antagonist – human MC4R antagonism in cAMP assay; MC4R-expressing cells, MTII-stimulated cAMP, LANCE TR-FRET; P32245; inhibition, % at 6.5 µM; 0.48% of 360,000 active;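 active means inhibition above its plate's cutoff, the mean of tested wells on that plate plus 3 SD, cut at about 29% in these data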;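 further: 0% = Melanotan II alone and 100% = Melanotan II plus saturating MCL0020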
#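 Assay system: human MC4R-expressing U2OS cells; reagent: Melanotan II stimulation of cells; dosing: 6.5 µM single dose; timing: compound 30 min, challenge 1 h, detection 1 h; signal: TR-FRET cAMP assay; replicates: one well per compound, no replicates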
# HTR2A ag – mouse HTR2A agonism via beta-arrestin recruitment; CHO-K1 mHTR2A beta-arrestin complementation, luminescence; percent of 30 µM serotonin response; activation, % at 7.6 µM; 0.66% of 360,000 active; AID 624169;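 active means activation above a run cutoff, the mean activation of all tested compounds plus 3 SD, cut at about 14% in these data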;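 further: 0% = plate median of compound wells and 100% = 30 µM serotonin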
# Target sequence (P35363 whole entry, looked up): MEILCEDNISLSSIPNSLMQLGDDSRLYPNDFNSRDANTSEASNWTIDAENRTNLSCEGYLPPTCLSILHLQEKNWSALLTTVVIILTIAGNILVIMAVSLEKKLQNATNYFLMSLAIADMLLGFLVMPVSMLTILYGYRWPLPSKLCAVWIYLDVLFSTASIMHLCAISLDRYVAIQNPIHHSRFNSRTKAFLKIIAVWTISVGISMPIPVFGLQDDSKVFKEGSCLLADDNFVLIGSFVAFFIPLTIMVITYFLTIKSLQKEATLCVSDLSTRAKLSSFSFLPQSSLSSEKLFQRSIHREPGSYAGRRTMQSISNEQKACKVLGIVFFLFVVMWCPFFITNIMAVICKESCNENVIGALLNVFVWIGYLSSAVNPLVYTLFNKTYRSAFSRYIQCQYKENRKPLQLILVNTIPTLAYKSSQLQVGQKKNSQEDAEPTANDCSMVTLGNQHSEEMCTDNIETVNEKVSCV
# PREPL inh – human PREPL enzyme inhibition; recombinant PREPL, fluorescence polarization activity-based probe; inhibition, % at 5.96 µM; 0.68% of 320,000 active; Q4J6C6;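 further: 0% = enzyme with DMSO and 100% = wells lacking enzyme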
# MC4R barr agon – human MC4R agonism via beta-arrestin. U2OS MC4R beta-arrestin complementation, luminescence; percent of melanotan II response, DMSO zero. activation, % at 8.9 µM. 0.98% of 360,000 active. AID 540308;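 active means activation above a per-plate cutoff, the mean activation of sample wells on that plate plus 3 SD, cut at about 8% in these data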
# NTR1 agonist – activates human neurotensin receptor 1. NTR1-U2OS beta-arrestin-GFP spot imaging, agonist mode. activation, % at 20 µM. 0.17% of 330,000 active. AID 493036;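 active means activation at or above 40% of the spot to cytoplasm intensity ratio, with at least 20 cells analyzed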;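 further: 0% = DMSO without peptide and 100% = 100 nM NTR1 peptide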
# PREPL inh cf – human PREPL inhibition, confirmation; shares compounds with PREPL inh; recombinant PREPL, fluorescence polarization activity probe; inhibition, % at 5.96 µM; 67% of 2,000 active;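 further: 0% = protein with DMSO and 100% = wells lacking protein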
# Numbers without * were called inactive; x = no result shown. Unless noted, no stated cut-off is given here; in the data, active means inhibition above about 43%; inactive means the rest.
SMILES,Hep lipid drop,MC4R antagonist,HTR2A ag,PREPL inh,MC4R barr agon,NTR1 agonist,PREPL inh cf
O=C(Nc1ccc2c(c1)OCO2)c1ccc2sc([C@H]3C[C@H](O)[C@@H](CO)O3)nc2c1,x,2.2,13.1,x,-1.0,x,x
CCNC(=O)C1CCCN(C(=O)c2ccc(N(C)C)cc2)CC1 (configuration not stated),x,1.0,-1.9,x,1.7,x,x
CCCn1c(Oc2ccccc2)nc2c1c(=O)n(C)c(=O)n2C,-6.4,-1.0,3.5,3.3,0.3,0.3,x
CCCC(=O)NC(NC(=S)Nc1ccc(S(N)(=O)=O)cc1)C(Cl)(Cl)Cl (configuration not stated),-11.1,16.3,-1.9,-2.4,-1.5,5.7,x
CN1c2ccsc2/C(=N/Nc2ccccc2)CS1(=O)=O,0.8,-4.3,-0.8,47.8*,-0.7,1.0,27.1
COc1ccc(CC2(CO)CCN(S(=O)(=O)c3cccc4cccnc34)CC2)cc1,-11.7,-0.2,11.2,50.5*,-1.8,1.8,41.9
COc1ccc2[nH]c3c(N4CCc5ccccc5C4)ncnc3c2c1,-77.4,-18.4,-6.6,60.1*,-2.5,9.7,56.3*
Cc1nnc(SCCC(=O)Nc2ccccc2Cl)o1,1.0,4.6,-2.1,-6.1,-1.4,0.7,x
CN=c1c([N+](=O)[O-])nn(-c2ccc3c(c2)OCCO3)n1O,-28.8,4.8,3.5,18.6,0.7,0.4,x
Cc1cccc(C)c1NC(=O)C(c1ccccc1OC(F)(F)F)N1CCN(C/C=C/c2ccccc2)CC1 (configuration not stated),x,x,-3.0,x,x,x,x
CCOC(=O)C1=C(CS(=O)(=O)c2ccccc2)NC(=O)NC1c1ccc(OC)c(OC)c1 (configuration not stated),-19.8,21.6,2.1,7.1,-1.1,-0.8,x
O=C(COc1coc(CN2CCc3ccccc32)cc1=O)NCCc1ccccc1,x,4.7,0.6,17.7,0.5,1.0,x
C[C@@H]1O[C@@H](Oc2c(-c3cc(O)c(O)c(O)c3)oc3cc(O)cc(O)c3c2=O)[C@H](O)[C@H](O)[C@H]1O,-4.0,-5.0,4.7,47.6*,-0.7,-0.8,20.0
CCN1CCN(c2nc3c(c(=O)[nH]c(=O)n3C)n2Cc2cccc(C)c2)CC1,x,7.0,-0.8,x,-0.2,x,x
CCc1cc(=O)[nH]c(-n2[nH]c(-c3ccccc3)cc2=O)n1,1.1,8.3,-3.1,56.9*,-1.0,2.2,2.3
CC(C)COC(=O)N1CCCCC1c1cc(C(=O)NCc2ccccc2)no1 (configuration not stated),x,7.8,-3.0,x,-1.7,x,x
Nc1ccc2c(c1)C(=O)C(=O)c1ccccc1-2,-8.5,-44.4,0.9,61.1*,-0.6,-0.8,52.5*
c1ccc(N2CCN(c3nc(-c4ccccn4)nc4ccccc34)CC2)cc1,x,5.6,-0.4,82.7*,-2.6,11.3,79.4*
Cc1cccc(C(=O)NCCC(=O)Nc2ccc(C#N)cc2)c1,-12.7,-4.9,-1.6,-18.1,0.3,1.3,x
Cc1ccc(C)c(S(=O)(=O)N2CCN(c3nc(-c4cccnc4)nc4ccccc34)CC2)c1,x,22.3,-7.7,-4.7,-0.9,5.6,x
CC12CNCC(C)(CN(C(c3ccccc3)c3ccccc3)C1)C2,-1.5,5.0,1.0,45.8*,1.8,15.5,12.8
CN(C)c1ccc(CN(C(=O)/C=C/c2ccccc2Cl)C2CCS(=O)(=O)C2)cc1 (configuration not stated),-3.0,12.0,5.4,49.9*,-0.3,1.4,48.5*
Cc1nc(-c2ccc(O)c(O)c2)cs1,-13.8,2.3,-2.8,45.6*,-0.6,-1.1,2.2
COc1ccc(C(C(=O)NC(C)(C)C)N(C(=O)CCC(=O)Nc2cc(C)on2)c2cc(C)cc(C)c2)cc1 (configuration not stated),-15.1,1.4,4.1,4.2,-1.1,0.3,x
N#Cc1c(-c2ccc(Cl)cc2)ccnc1N1CCOCC1,19.3,13.3,1.2,14.4,-3.9,-0.3,x
